Reference: ChEMBL document CHEMBL4229560, “Increasing C-Terminal Hydrophobicity Improves the Cell Permeability and Antiproliferative Activity of PACE4 Inhibitors against Prostate Cancer Cell Lines” (J Med Chem, 2018)
Where a SMILES comes first, the peptide text is derived from it. [ ]: non-standard residue; d: D form. The star is where a group is joined. NH(4-amidinobenzyl) = N=C(N)c1ccc(CN*)cc1; Tryptamide = c1ccc2c(CCN*)c[nH]c2c1; βAla = NCCC(=O)O

Legend:
[1] = target: T1, Proprotein convertase subtilisin/kexin type 6 (Homo sapiens, UniProt P29122); assay: Inhibition of recombinant human PACE4 expressed in S2 insect cells using pyroGlu-Arg-Thr-Lys-Arg-AMC peptide as substrate after 1 hr by spectrofluorometry
T1 sequence (P29122 whole entry): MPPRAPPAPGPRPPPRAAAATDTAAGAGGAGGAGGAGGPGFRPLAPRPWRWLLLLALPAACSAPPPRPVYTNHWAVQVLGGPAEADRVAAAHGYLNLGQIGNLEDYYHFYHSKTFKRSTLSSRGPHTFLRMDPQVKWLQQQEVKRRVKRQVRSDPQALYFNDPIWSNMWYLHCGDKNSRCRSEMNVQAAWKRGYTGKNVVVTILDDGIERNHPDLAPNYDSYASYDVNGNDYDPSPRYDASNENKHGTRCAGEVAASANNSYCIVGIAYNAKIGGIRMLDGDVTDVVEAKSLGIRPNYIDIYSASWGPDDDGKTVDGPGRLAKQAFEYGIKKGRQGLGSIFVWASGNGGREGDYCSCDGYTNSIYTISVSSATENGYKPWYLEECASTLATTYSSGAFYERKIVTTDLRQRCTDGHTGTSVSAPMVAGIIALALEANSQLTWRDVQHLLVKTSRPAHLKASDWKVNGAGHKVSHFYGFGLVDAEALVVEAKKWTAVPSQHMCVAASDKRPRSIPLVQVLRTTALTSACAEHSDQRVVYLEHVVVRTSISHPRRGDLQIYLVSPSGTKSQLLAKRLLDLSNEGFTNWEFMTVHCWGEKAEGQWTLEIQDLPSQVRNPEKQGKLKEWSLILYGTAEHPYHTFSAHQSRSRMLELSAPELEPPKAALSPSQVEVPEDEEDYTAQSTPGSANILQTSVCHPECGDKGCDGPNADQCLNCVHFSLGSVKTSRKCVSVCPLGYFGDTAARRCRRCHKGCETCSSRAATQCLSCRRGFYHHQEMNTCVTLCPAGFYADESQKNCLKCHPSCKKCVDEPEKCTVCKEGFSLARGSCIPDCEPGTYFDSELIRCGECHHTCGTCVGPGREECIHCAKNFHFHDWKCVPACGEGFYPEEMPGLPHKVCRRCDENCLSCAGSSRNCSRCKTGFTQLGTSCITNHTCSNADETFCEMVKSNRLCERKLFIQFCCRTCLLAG
In short: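 Human recombinant PACE4 made in S2 insect cells and purified. Assay buffer 20 mM Bis-Tris pH 6.5, 1 mM CaCl2, 1.8 g/L BSA. Substrate 100 µM per well, inhibitors 0–10 µM, 2 units enzyme. Fluorescence (ex 370/em 460 nm) followed in real time for 1 h. Ki from IC50 by Cheng–Prusoff; duplicate or triplicate.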

[2] = Half life in human plasma by ion chromatogram-based analysis; format: ADME, cell-free
In short: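 Peptide at 50 µM was incubated at 37 °C in human serum from male AB plasma. At each time point, plasma was precipitated with MeOH containing Fmoc-Leu-OH internal standard, centrifuged and filtered. Samples were analysed by UPLC-MS. The peptide/standard ratio of total ion chromatogram peak area was expressed relative to 0 h.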

DU-145 [3] = assay: Cytotoxicity against human DU145 cells assessed as effect on live cells >10 uM after 1.5 hrs by propidium iodide-staining based FACS analysis; format: cell-based; details: du-145, 1.5 h
In short: (§1)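 DU145 cells (200 000 per well) exposed to peptides in serum-free medium for 1.5 h at 1, 10, 50 and 100 µM, or 1, 10, 15, 20, 30, 50, 100 µM for the dose-response set. Cells trypsinized, washed, resuspended in PBS, PI added (final 10 µg/mL), fluorescence read by flow cytometry; IC50(PI) from the dose-response curve; at least two independent experiments.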

DU-145 [4] = assay: Antiproliferative activity against human DU145 cells after 72 hrs by MTT assay; format: functional, cell-based; details: DU-145, 72 h
In short: (§2)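 MTT assay run 72 h. Seeding was ~1500 cells/well for DU145 and ~2500 cells/well for LNCaP, in RPMI 1640 with 5% FBS (DU145) or 10% FBS (LNCaP). Medium was changed after 24 h, then inhibitor added at 1–300 µM or 1–150 µM. MTT was added at 1 g/L final for 4 h and formazan dissolved in 2-propanol/HCl. Readings were relative to vehicle (water, 0.1% DMSO). IC50 was from at least two independent experiments.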

LNCaP [5] = assay: Antiproliferative activity against human LNCAP cells after 72 hrs by MTT assay; format: functional, cell-based; in short: as §2
Homo sapiens = species on record: Homo sapiens; assay: Selectivity ratio of Ki for recombinant human furin to Ki for recombinant human PACE4
In short: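 Ki values came from human recombinant enzymes expressed in S2 insect cells. Furin was assayed in 100 mM HEPES pH 7.5, 1 mM CaCl2, 1 mM β-mercaptoethanol and 1.8 g/L BSA. PACE4 was assayed in 20 mM Bis-Tris pH 6.5, 1 mM CaCl2 and 1.8 g/L BSA. Substrate was pERTKR-AMC at 100 µM, with inhibitor at 0–10 µM. Fluorescence (ex 370/em 460 nm) was read for 1 h, and Ki derived by Cheng-Prusoff.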

Furin = Furin (Homo sapiens, UniProt P09958); assay: Inhibition of recombinant human furin expressed in S2 insect cells using pyroGlu-Arg-Thr-Lys-Arg-AMC peptide as substrate after 1 hr by spectrofluorometry
Furin, sequence (P09958 whole entry): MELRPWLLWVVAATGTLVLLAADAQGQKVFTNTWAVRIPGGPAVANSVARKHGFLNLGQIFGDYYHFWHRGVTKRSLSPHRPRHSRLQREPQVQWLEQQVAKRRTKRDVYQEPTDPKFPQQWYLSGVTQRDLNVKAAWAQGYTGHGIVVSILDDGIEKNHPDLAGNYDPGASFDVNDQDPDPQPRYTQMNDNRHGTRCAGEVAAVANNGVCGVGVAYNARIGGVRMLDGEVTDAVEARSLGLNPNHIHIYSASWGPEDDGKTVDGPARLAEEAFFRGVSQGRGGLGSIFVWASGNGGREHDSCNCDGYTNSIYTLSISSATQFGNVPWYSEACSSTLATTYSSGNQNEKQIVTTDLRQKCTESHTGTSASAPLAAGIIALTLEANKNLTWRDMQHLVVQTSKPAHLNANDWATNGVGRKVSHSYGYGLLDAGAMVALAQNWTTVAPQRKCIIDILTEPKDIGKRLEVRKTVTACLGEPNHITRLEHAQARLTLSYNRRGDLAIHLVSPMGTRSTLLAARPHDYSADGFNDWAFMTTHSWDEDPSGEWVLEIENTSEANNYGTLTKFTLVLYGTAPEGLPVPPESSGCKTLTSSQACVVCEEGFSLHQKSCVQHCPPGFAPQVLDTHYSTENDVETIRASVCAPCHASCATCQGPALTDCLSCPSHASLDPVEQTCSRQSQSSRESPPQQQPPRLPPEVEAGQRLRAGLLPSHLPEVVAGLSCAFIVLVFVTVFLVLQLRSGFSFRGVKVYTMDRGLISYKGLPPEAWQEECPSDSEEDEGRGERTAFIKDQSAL
In short: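 Furin was human recombinant from S2 insect cells, purified. Buffer 100 mM HEPES pH 7.5, 1 mM CaCl2, 1 mM β-mercaptoethanol, 1.8 g/L BSA. Substrate 100 µM per well, inhibitors 0–10 µM, 2 units enzyme. Real-time fluorescence (ex 370/em 460 nm) over 1 h. Ki by Cheng–Prusoff; duplicate or triplicate.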

LNCaP [6] = assay: Antiproliferative activity against human LNCAP cells up to 300 uM after 72 hrs by MTT assay relative to control; format: functional; in short: as §2
DU-145 [7] = assay: Cytotoxicity against human DU145 cells assessed as effect on live cells up to 100 uM after 1.5 hrs by propidium iodide-staining based FACS analysis; format: cell-based; details: du-145, 1.5 h; in short: as §1
[8] = Drug uptake in human DU145 cells at 1 uM after 1 hr using FITC labelled compound by flow cytometric analysis relative to FITC-[betaAla]-LLLLRVKR-NH2 peptide; format: ADME, cell-based; details: du-145, 1 h
In short: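 DU145 cells were plated at 200000 per dish and grown 48 h at 37 °C. They were exposed to 1 µM N-terminally FITC-labelled peptide for 1 h at 37 °C, then trypsinized, washed and resuspended in PBS. PI at 10 µg/mL was added to gate out dead cells. Parallel tubes were quenched with 0.04% trypan blue to remove membrane-bound signal. Flow cytometry counted at least 10000 events.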

LNCaP [9] = assay: Antitumor activity against human LNCAP cells xenografted in nu mouse assessed as reduction in tumor volume at 2 mg/kg/day, iv administered at 24 hr intervals; format: functional; parameters: scale not given: the % may be the effect or the level left
LNCaP [10] = assay: Antitumor activity against human LNCAP cells xenografted in nu mouse assessed as reduction in serum prostate-specific antigen levels at 2 mg/kg/day, iv administered at 24 hr intervals; format: functional; parameters: scale not given: the % may be the effect or the level left
[11] = Acute toxicity in iv dosed CD1 mouse measured within 5 mins post dose; format: organism-based; details: in vivo
In short: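 Healthy CD1 mice received a single intravenous dose, given at various dose levels, to locate the toxicity threshold as a maximum tolerated dose (MTD).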

Row | Compound | Ki [1] [nM] | IC50 (DU-145 [4]) [nM] | IC50 (LNCaP [5]) [nM] | Ratio Ki (Homo sapiens) | Ki (Furin) [nM] | also measured
1 | CC(=O)N[C@H](CC(C)C)C(=O)N[C@@H](CC(C)C)C(=O)N[C@@H](CC(C)C)C(=O)N[C@@H](CC(C)C)C(=O)N[C@@H](CCCNC(=N)N)C(=O)N[C@H](C(=O)N[C@@H](CCCCN)C(=O)N[C@@H](CCCNC(=N)N)C(=O)NCCc1c[nH]c2ccccc12)C(C)C | 70 | 14000 | 18000 | 4 | 280 | half-life [2]: 0.8 h; Activity (DU-145 [3]): Toxic
2 | Ac-LLLLRVKRI-NH2 | 64 | 72000 |  | 5 | 290 | Activity (LNCaP [6]): <50%
3 | Ac-LLLLRVKRK-NH2 | 150 | 130000 |  | 17 | 2600 | Activity (DU-145 [7]): Non-Toxic
4 | Ac-LLLLRVKRR-NH2 | 160 | 71000 |  | 16 | 2500 | Activity (DU-145 [7]): Non-Toxic; Activity (LNCaP [6]): <50%
5 | CC(C)C[C@H](NC(=O)CCN)C(=O)N[C@@H](CC(C)C)C(=O)N[C@@H](CC(C)C)C(=O)N[C@@H](CC(C)C)C(=O)N[C@@H](CCCNC(=N)N)C(=O)N[C@H](C(=O)N[C@@H](CCCCN)C(=O)N[C@@H](CCCNC(=N)N)C(=O)NCCc1c[nH]c2ccccc12)C(C)C (H-[βAla]LLLLRVKR-Tryptamide) |  |  |  |  |  | fold change (FC) [8]: 3.5
6 | CC(C)C[C@H](NC(=O)CCN)C(=O)N[C@@H](CC(C)C)C(=O)N[C@@H](CC(C)C)C(=O)N[C@@H](CC(C)C)C(=O)N[C@@H](CCCNC(=N)N)C(=O)N[C@H](C(=O)N[C@@H](CCCCN)C(=O)N[C@@H](CCCNC(=N)N)C(=O)N[C@@H](CCCCN)C(N)=O)C(C)C (H-[βAla]LLLLRVKRK-NH2) |  |  |  |  |  | Drug uptake [8]: Active
7 | Ac-LLLLRVKRW-NH2 | 29 | 25000 | 31000 | 4 | 110 | Activity (DU-145 [3]): Toxic
8 | CC(=O)N[C@H](CC(C)C)C(=O)N[C@@H](CC(C)C)C(=O)N[C@@H](CC(C)C)C(=O)N[C@@H](CC(C)C)C(=O)N[C@@H](CCCNC(=N)N)C(=O)N[C@H](C(=O)N[C@@H](CCCCN)C(=O)NCc1ccc(C(=N)N)cc1)C(C)C (Ac-[dL]LLLRVK-{NH(4-amidinobenzyl)}) |  |  | 45000 | 2 |  | Activity (LNCaP [9]): 60%; Activity (LNCaP [10]): 47%; MTD at 5 min [11]: 10 mg/kg; half-life [2]: 1.7 h
